Measured values collected from several papers.
Compare with care: the assays were run in different laboratories.
Target: Serine/threonine-protein kinase pim-2 (PIM2, Homo sapiens, UniProt Q9P1W9)

Nc1nc(NC2CCCCC2)sc1C(=O)c1ccccc1 — remaining activity (enzyme activity; inhibitor; 10 µM): 94%
COc1cc2ncnc(Nc3ccc(Oc4ccccc4)cc3C)c2cc1OC — inhibition (enzyme activity; inhibitor; 1 µM): -2%
Cc1sc(C(=O)NC2COC2)cc1-n1cc(NC(=O)Nc2c(F)cccc2Cl)cn1 — remaining activity (enzyme activity; inhibitor; 10 µM): 96.5%
CCC(=O)N[C@H]1CC[C@@H](C(=O)N(C)c2ccc(-c3nc4ccccc4o3)cc2)C1 — remaining binding (cell-free assay; competition with immobilised ligand; 1 µM): 100%
Cc1ccc(C(=O)NCc2ccsc2)cc1C#Cc1cn(C(C)C)c2ncnc(N)c12 — activity vs control (enzyme activity; inhibitor; 1 µM): 92%
COc1cc(Nc2cnc(C#N)c(O[C@H](C)CN(C)C)n2)ncc1-c1cnn(C)c1 — remaining activity (enzyme activity; inhibitor; radiometric; 1 µM): 98%
Cc1cnc(NC2CCOCC2)nc1-n1cnc(C(=O)NC(CN)c2cc(F)cc(Cl)c2)c1 (stereo not shown) — remaining activity (enzyme activity; inhibitor; radiometric; 1 µM): 100%
CS(=O)(=O)N1CCCC(NC(=O)[C@H](CCC2CCCCC2)NC(=O)c2ccc(CNc3ncnc4c3nnn4-c3ccccc3)cc2)C1 (stereo partly shown) — remaining binding (cell-free assay; competition with immobilised ligand; 0.1 µM): 88%
O=C1Nc2ccc(Cl)cc2C1=Cc1cc(Cl)c(O)c(Cl)c1 — remaining signal (cell-free assay; 0.5 µM): 48.6%
O=c1nc(-c2ccccn2)sc2ccccc12 — remaining binding (binding; competition with immobilised ligand; 1 µM): 97%
Oc1cccc(-c2nc(N3CCOCC3)c3oc4ncccc4c3n2)c1 — remaining activity (enzyme activity; inhibitor; 10 µM): 90%
CNC(=O)c1cc(Oc2ccc(NC(=O)Nc3ccc(Cl)c(C(F)(F)F)c3)cc2)ccn1 — inhibition (enzyme activity; inhibitor; 0.3 µM): 6%
CN1CC(Oc2cnc(C#N)cc2-c2ccn3nc(NC(=O)C4CC4)cc3c2)C1 — inhibition (enzyme activity; inhibitor; 1 µM): 4%
COc1cc(/C=C/C(=O)CC(=O)/C=C/c2ccc(O)c(OC)c2)ccc1O — activity vs control (enzyme activity; inhibitor; 1 µM): 74%
O=C1NC(c2ccccn2)Sc2ccccc21 (stereo not shown) — remaining binding (cell-free assay; competition with immobilised ligand; 1 µM): 88%
CCN(CC)CCNC(=O)c1c(C)[nH]c(/C=C2\C(=O)Nc3ccc(F)cc32)c1C — remaining signal (cell-free assay; 0.5 µM): 97.2%
CNc1cccc2cc(C(=O)Nc3ccc(C(=O)O)cc3)c(=O)[nH]c12 — inhibition (enzyme activity; inhibitor; 10 µM): 13%
C[C@@H]1CN(c2cc(-c3n[nH]c4ccc(OC5(C)CC5)cc34)ncn2)C[C@H](C)O1 — remaining binding (cell-free assay; competition with immobilised ligand; 0.1 µM): 88%
C=CC(=O)Nc1cc(Nc2nccc(Nc3cc(Cl)c(F)cc3C(C)(C)O)n2)c(OC)cc1N1CC[C@@H](N(C)C)C1 — inhibition (enzyme activity; inhibitor; 1 µM): 16%
C#Cc1cccc(Nc2ncnc3cc(OCCOC)c(OCCOC)cc23)c1 — remaining signal (cell-free assay; 0.5 µM): 97.9%
N#Cc1ccc(Nc2ccc3[nH]c(=O)[nH]c3c2)c(Cl)c1 — remaining binding (cell-free assay; competition with immobilised ligand; 1 µM): 83%
Cn1c(=O)n(-c2ccc(C(C)(C)C#N)cc2)c2c3cc(-c4cnc5ccccc5c4)ccc3ncc21 — remaining activity (enzyme activity; inhibitor; 10 µM): 94%
FC(F)(F)Oc1cccc(-c2cnc3ccc(-c4ccncc4)nn23)c1 — activity vs control (enzyme activity; inhibitor; radiometric; 5 µM): 83%
Cc1ccc(Nc2nccc(N(C)c3ccc4c(C)n(C)nc4c3)n2)cc1S(N)(=O)=O — remaining activity (enzyme activity; inhibitor; 0.5 µM): 101%
CC(C)(C)c1nc2c(s1)c1nc(N)ncc1c1ccc(NS(=O)(=O)c3c(F)cccc3F)c(F)c12 — remaining activity (enzyme activity; inhibitor; radiometric; 1 µM): 81%
CC(C)(O)[C@H]1CC[C@H](Nc2ccc3ncc(-c4cccc(C(F)(F)F)c4)n3n2)CC1 — remaining activity (enzyme activity; inhibitor; 1 µM): 29.8%
CNC(=O)c1ccc(Nc2ncc(C(F)(F)F)c(NCc3nccnc3N(C)S(C)(=O)=O)n2)cc1 — remaining binding (cell-free assay; competition with immobilised ligand; 0.1 µM): 100%
CCN(CC)c1ccc(C2=NNC(=O)CC2C)cc1[N+](=O)[O-] (stereo not shown) — remaining activity (enzyme activity; inhibitor; 10 µM): 108%
O=C(CSc1nc2nccnc2c(=O)n1CCc1ccccc1)Nc1nccs1 — inhibition (enzyme activity; inhibitor; 10 µM): -5%
CC(=O)N1CCC(c2ccc(C(=O)NC(=N)N)cc2C(F)(F)F)CC1 — remaining binding (cell-free assay; competition with immobilised ligand; 1 µM): 100%
O=C(Nc1cnn(-c2csc(C(=O)NC3COC3)c2)c1)Nc1ccccc1Cl — remaining activity (enzyme activity; inhibitor; 5 µM): 96.4%
